Data from ChEMBL document CHEMBL2413013, “Triplex-forming ability of oligonucleotides containing 1-aryl-1,2,3-triazole nucleobases linked via a two atom-length spacer” (Bioorg Med Chem, 2013).

Experiments:
[1] = Binding affinity to hairpin double stranded DNA AT base pair in sodium cacodylate buffer at pH 6.8 assessed as triplex-forming ability measuring melting temperature after by UV melting experiment
Outline: (§1)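 TFO and hairpin dsDNA target, each strand at 1.89 μM final, in 10 mM sodium cacodylate (pH 6.8) with 100 mM KCl and 50 mM MgCl₂. Annealed in boiling water, then cooled slowly to 5 °C. Melting was followed at 260 nm from 5 to 90 °C at 0.5 °C/min. Tm was taken by the two-point average method, mean of three independent runs.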

[2] = Binding affinity to hairpin double stranded DNA GC base pair in sodium cacodylate buffer at pH 6.8 assessed as triplex-forming ability measuring melting temperature after by UV melting experiment; outline: as §1
[3] = Binding affinity to hairpin double stranded DNA CG base pair in sodium cacodylate buffer at pH 6.8 assessed as triplex-forming ability measuring melting temperature after by UV melting experiment; outline: as §1
[4] = Binding affinity to hairpin double stranded DNA TA base pair in sodium cacodylate buffer at pH 6.8 assessed as triplex-forming ability measuring melting temperature after by UV melting experiment; outline: as §1

Tm [1] [°C]	Tm [2] [°C]	Tm [3] [°C]	Tm [4] [°C]	SMILES
19	19	22	19	Cc1cn([C@H]2C[C@H](O[PH](OCCC#N)(OC[C@H]3O[C@@H](n4cc(C)c(=O)[nH]c4=O)C[C@@H]3O[PH](OCCC#N)(OC[C@H]3O[C@@H](n4cc(C)c(=O)[nH]c4=O)C[C@@H]3O[PH](OCCC#N)(OC[C@H]3O[C@@H](n4cc(C)c(=O)[nH]c4=O)C[C@@H]3O[PH](OCCC#N)(OC[C@H]3O[C@@H](n4cc(C)c(=O)[nH]c4=O)C[C@@H]3O[PH](OCCC#N)(OC(C)[C@H]3O[C@@H](n4ccc(N)nc4=O)C[C@@H]3O[PH](OCCC#N)(OC[C@H]3O[C@@H](n4cc(C)c(=O)[nH]c4=O)C[C@@H]3O[PH](OCCC#N)(OC[C@H]3O[C@@H](OCc4cn(-c5ccc(CO)cc5)nn4)C[C@@H]3OP(=O)(O)OC[C@H]3O[C@@H](n4cc(C)c(=O)[nH]c4=O)C[C@@H]3O[PH](OCCC#N)(OC(C)[C@H]3O[C@@H](n4ccc(N)nc4=O)C[C@@H]3O[PH](OCCC#N)(OC[C@H]3O[C@@H](n4cc(C)c(=O)[nH]c4=O)C[C@@H]3O[PH](OCCC#N)(OC(C)[C@H]3O[C@@H](n4ccc(N)nc4=O)C[C@@H]3O[PH](OCCC#N)(OC[C@H]3O[C@@H](n4cc(C)c(=O)[nH]c4=O)C[C@@H]3O[PH](OCCC#N)(OC(C)[C@H]3O[C@@H](n4ccc(N)nc4=O)C[C@@H]3O[PH](OCCC#N)(OC[C@H]3O[C@@H](n4cc(C)c(=O)[nH]c4=O)C[C@@H]3O)N(C(C)C)C(C)C)N(C(C)C)C(C)C)N(C(C)C)C(C)C)N(C(C)C)C(C)C)N(C(C)C)C(C)C)N(C(C)C)C(C)C)N(C(C)C)C(C)C)N(C(C)C)C(C)C)N(C(C)C)C(C)C)N(C(C)C)C(C)C)N(C(C)C)C(C)C)N(C(C)C)C(C)C)N(C(C)C)C(C)C)[C@@H](CO)O2)c(=O)[nH]c1=O (some centres not stated)
22	22	25	25	Cc1cn([C@H]2C[C@H](O[PH](OCCC#N)(OC[C@H]3O[C@@H](n4cc(C)c(=O)[nH]c4=O)C[C@@H]3O[PH](OCCC#N)(OC[C@H]3O[C@@H](n4cc(C)c(=O)[nH]c4=O)C[C@@H]3O[PH](OCCC#N)(OC[C@H]3O[C@@H](n4cc(C)c(=O)[nH]c4=O)C[C@@H]3O[PH](OCCC#N)(OC[C@H]3O[C@@H](n4cc(C)c(=O)[nH]c4=O)C[C@@H]3O[PH](OCCC#N)(OC(C)[C@H]3O[C@@H](n4ccc(N)nc4=O)C[C@@H]3O[PH](OCCC#N)(OC[C@H]3O[C@@H](n4cc(C)c(=O)[nH]c4=O)C[C@@H]3O[PH](OCCC#N)(OC[C@H]3O[C@@H](CCc4cn(-c5cccc(C(N)=O)c5)nn4)C[C@@H]3OP(=O)(O)OC[C@H]3O[C@@H](n4cc(C)c(=O)[nH]c4=O)C[C@@H]3O[PH](OCCC#N)(OC(C)[C@H]3O[C@@H](n4ccc(N)nc4=O)C[C@@H]3O[PH](OCCC#N)(OC[C@H]3O[C@@H](n4cc(C)c(=O)[nH]c4=O)C[C@@H]3O[PH](OCCC#N)(OC(C)[C@H]3O[C@@H](n4ccc(N)nc4=O)C[C@@H]3O[PH](OCCC#N)(OC[C@H]3O[C@@H](n4cc(C)c(=O)[nH]c4=O)C[C@@H]3O[PH](OCCC#N)(OC(C)[C@H]3O[C@@H](n4ccc(N)nc4=O)C[C@@H]3O[PH](OCCC#N)(OC[C@H]3O[C@@H](n4cc(C)c(=O)[nH]c4=O)C[C@@H]3O)N(C(C)C)C(C)C)N(C(C)C)C(C)C)N(C(C)C)C(C)C)N(C(C)C)C(C)C)N(C(C)C)C(C)C)N(C(C)C)C(C)C)N(C(C)C)C(C)C)N(C(C)C)C(C)C)N(C(C)C)C(C)C)N(C(C)C)C(C)C)N(C(C)C)C(C)C)N(C(C)C)C(C)C)N(C(C)C)C(C)C)[C@@H](CO)O2)c(=O)[nH]c1=O (some centres not stated)
21	21	22	22	Cc1cn([C@H]2C[C@H](O[PH](OCCC#N)(OC[C@H]3O[C@@H](n4cc(C)c(=O)[nH]c4=O)C[C@@H]3O[PH](OCCC#N)(OC[C@H]3O[C@@H](n4cc(C)c(=O)[nH]c4=O)C[C@@H]3O[PH](OCCC#N)(OC[C@H]3O[C@@H](n4cc(C)c(=O)[nH]c4=O)C[C@@H]3O[PH](OCCC#N)(OC[C@H]3O[C@@H](n4cc(C)c(=O)[nH]c4=O)C[C@@H]3O[PH](OCCC#N)(OC(C)[C@H]3O[C@@H](n4ccc(N)nc4=O)C[C@@H]3O[PH](OCCC#N)(OC[C@H]3O[C@@H](n4cc(C)c(=O)[nH]c4=O)C[C@@H]3O[PH](OCCC#N)(OC[C@H]3O[C@@H](CCc4cn(-c5cccc(O)c5)nn4)C[C@@H]3OP(=O)(O)OC[C@H]3O[C@@H](n4cc(C)c(=O)[nH]c4=O)C[C@@H]3O[PH](OCCC#N)(OC(C)[C@H]3O[C@@H](n4ccc(N)nc4=O)C[C@@H]3O[PH](OCCC#N)(OC[C@H]3O[C@@H](n4cc(C)c(=O)[nH]c4=O)C[C@@H]3O[PH](OCCC#N)(OC(C)[C@H]3O[C@@H](n4ccc(N)nc4=O)C[C@@H]3O[PH](OCCC#N)(OC[C@H]3O[C@@H](n4cc(C)c(=O)[nH]c4=O)C[C@@H]3O[PH](OCCC#N)(OC(C)[C@H]3O[C@@H](n4ccc(N)nc4=O)C[C@@H]3O[PH](OCCC#N)(OC[C@H]3O[C@@H](n4cc(C)c(=O)[nH]c4=O)C[C@@H]3O)N(C(C)C)C(C)C)N(C(C)C)C(C)C)N(C(C)C)C(C)C)N(C(C)C)C(C)C)N(C(C)C)C(C)C)N(C(C)C)C(C)C)N(C(C)C)C(C)C)N(C(C)C)C(C)C)N(C(C)C)C(C)C)N(C(C)C)C(C)C)N(C(C)C)C(C)C)N(C(C)C)C(C)C)N(C(C)C)C(C)C)[C@@H](CO)O2)c(=O)[nH]c1=O (some centres not stated)
